Counter-ions that a name gives are not always drawn. Peptide text beside a SMILES is read from it. * marks the point of attachment. Cbz = O=C(OCc1ccccc1)*

A short description of assay [1]: Growth inhibition of human MCF10A cells after 72 hrs by CellTiter-Blue assay. The class given is cell-based. The conditions noted are these: MCF-10A. The method, boiled down:
(§1)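 CellTiter-Blue viability assay after 72 h exposure to test compound. IC50 (μM) reported as the mean of triplicates with standard deviation. Some values are approximate owing to low solubility in medium.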
(In general: Alamar Blue is a resazurin reagent that responds to reducing activity.)

The next assay has as its system MCF7. The experiment in a line: Growth inhibition of human MCF7 cells after 72 hrs by CellTiter-Blue assay. Type of assay: functional, cell-based. The conditions noted are these: MCF7, 72 h. The method, boiled down: as §1
In another assay the test system is MDA-MB-231. Briefly: Growth inhibition of human MDA-MB-231 cells after 72 hrs by CellTiter-Blue assay. The class given is functional, cell-based. The conditions noted are these: MDA-MB-231, 72 h. The method, boiled down:
as §1

The IC50 is the concentration at which inhibition is half-maximal. In assay [1], `COc1cccc2c1C(=O)c1c(O)c3c(c(O)c1C2=O)C[C@@](O)(C(=O)CO)C[C@@H]3O[C@H]1C[C@H](N)[C@H](O)[C@H](C)O1` [DOXORUBICIN HYDROCHLORIDE] yielded a half-inhibitory concentration (IC50) of 1110 nM.
As for `CC(C)C[C@@H](C=O)NC(=O)[C@H](CC(C)C)NC(=O)[C@H](CC(C)C)NC(=O)OCc1ccccc1` [MG-132] (Cbz-Leu-Leu-Leu-aldehyde), the concentration for half-maximal inhibition (IC50) in the assay with MCF7 amounted to 130 nM; in assay [1] it was 290 nM; in the assay with MDA-MB-231, 180 nM.

Source of the values: ChEMBL document CHEMBL3091376, “Design, synthesis and in vitro anticancer evaluation of 4,6-diamino-1,3,5-triazine-2-carbohydrazides and -carboxamides” (Bioorg Med Chem Lett, 2013).
